From PubChem
This excerpt belongs to a sample that is enriched for hits.
KDM4C inh: inhibitors of GASC-1 (KDM4C) histone demethylase, primary screen, biochemical, single concentration HTS. GST-KDM4C 2-372, H3K9me3 peptide, LANCE TR-FRET. AID 720574, 2013. inhibition, % at 12.5 µM. actives 0.15% (n = 96,000). Lysine-specific demethylase 4C (Homo sapiens), Q9H3R0;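 active = mean replicate inhibition above about 25%, with at least 55% of replicates also reaching it, limit read from the data, passing the limit was not always enough; inconclusive = only one of those two conditions met; inactive = neither condition met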
Target sequence (Q9H3R0 2-372 limits assumed): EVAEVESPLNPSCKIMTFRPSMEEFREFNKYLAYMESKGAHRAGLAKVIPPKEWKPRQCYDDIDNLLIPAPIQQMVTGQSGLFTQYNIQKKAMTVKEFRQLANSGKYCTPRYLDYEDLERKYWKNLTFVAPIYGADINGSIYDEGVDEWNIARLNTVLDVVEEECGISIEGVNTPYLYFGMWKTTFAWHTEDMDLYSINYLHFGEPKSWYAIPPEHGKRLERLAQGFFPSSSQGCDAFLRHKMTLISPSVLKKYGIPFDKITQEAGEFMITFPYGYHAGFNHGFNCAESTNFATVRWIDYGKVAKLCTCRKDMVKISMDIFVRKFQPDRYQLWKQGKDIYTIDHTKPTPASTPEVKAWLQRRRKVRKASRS
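Material: N-terminal GST-fused human GASC-1 (KDM4C) fragment, residues 2-372. Input: 10 nM enzyme. Incubation: enzyme reaction 30 min, then detection 60 min, both room temperature. Doses: one test concentration per compound. Read-out basis: inhibition from TR-FRET ratio decrease. Detection: LANCE TR-FRET, excitation 340 nm, emissions 618 and 671 nm.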
IDH1 mut inh: inhibitors of IDH1 R132H reductase, primary screen, biochemical, plate reader, single point | actives 0.18% (n = 70,000) | inhibition, % at 10 µM | diaphorase/resazurin fluorescence, 60 min; in the data active = inhibition above about 34%; inconclusive = no clear call, values can overlap the other calls; inactive = below about 11%;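 also: 0% = DMSO and 100% = no enzyme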
T cruzi growth-1: T. cruzi intracellular proliferation inhibitors, primary screen, cell-based, beta-gal Tulahuen parasites, NIH3T3 host, luminescence. actives 5.9% (n = 77,000). T. cruzi beta-gal in NIH3T3, GalScreen luminescence, 90 h. inhibition, % at 8.34 µM. AID 624255, 2012;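 active = mean inhibition above about 93%, with at least 55% of replicates each passing it, limit read from the data, passing the limit was not always enough; inconclusive = only one of those two conditions holds; inactive = neither condition holds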
T cruzi growth-2: T. cruzi intracellular proliferation inhibitors, confirmation, cell-based, NIH3T3 host, beta-gal parasite, luminescence, cherry-pick | T. cruzi beta-gal in NIH3T3, GalScreen luminescence, 90 h | actives 72% (n = 5,600) | inhibition, % at 8.35 µM | shares compounds with T cruzi growth-1;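 active = mean replicate inhibition above about 95% and at least 55% of replicates individually reaching it, limit read from the data; inconclusive = only one of the two criteria is met; inactive = neither criterion is met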
T cruzi growth-3: inhibitors of intracellular T. cruzi replication, confirmation, NIH3T3 host cells, beta-gal parasites, cherry-pick, set 2; shares compounds with T cruzi growth-1; T. cruzi beta-gal in NIH3T3, GalScreen luminescence, 90 h; inhibition, % at 2.09 µM; actives 21% (n = 5,600);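 active = mean inhibition above about 95%, with at least 55% of replicates also reaching it, limit read from the data; inconclusive = meets just one of the two conditions; inactive = meets neither condition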;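 also: plate controls were neutral control median for no effect and positive control median for full effect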
NIH3T3 tox: cytotoxicity in mouse NIH/3T3 fibroblasts, confirmation, cytotoxicity control for T. cruzi proliferation inhibitor project, cell-based, cherry-pick, single point; shares compounds with T cruzi growth-1; NIH/3T3 viability, CellTiter-Glo ATP luminescence, 90 h; cytotoxicity (signal decrease), % at 8.35 µM; actives 14% (n = 5,600); AID 651742, 2012;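 active = mean signal decrease across replicates above about 35% based on untreated-well scatter, with enough replicates individually passing, limit read from the data; inconclusive = no rule stated though some were filed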;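 also: 0% = median of neutral control wells and 100% = median of positive control wells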
3T3 cytotox 2: NIH/3T3 fibroblast cytotoxicity, confirmation, cytotoxicity control, cell-based, cherry-pick, single point, set 2. shares compounds with T cruzi growth-1. NIH/3T3 viability, CellTiter-Glo ATP luminescence, 90 h. inhibition, % at 24.9 µM. actives 56% (n = 5,600). AID 651744, 2012;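 active = mean loss of cell viability signal at or above a set limit, and enough replicates individually reaching it; inconclusive = meets only the mean limit or only the replicate share; inactive = meets neither condition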;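 also: 0% = median of neutral control wells and 100% = median of positive control wells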
The depositor's hits bear a star; u = inconclusive; x = not tested or not shown; ! = not active in a repeat.

SMILES	KDM4C inh	IDH1 mut inh	T cruzi growth-1	T cruzi growth-2	T cruzi growth-3	NIH3T3 tox	3T3 cytotox 2
C[C@@H]1CN([C@@H](C)CO)C(=O)c2cc(NC(=O)C3CCCCC3)ccc2O[C@@H]1CN(C)Cc1ccc(-c2ccccc2)cc1	1	1	u	104*	83	24	80*
Cc1ccc(-c2ccc3c(c2)O[C@@H](CN(C)Cc2ccc(F)cc2)[C@H](C)CN([C@@H](C)CO)S3(=O)=O)cc1	-2	1	u	96*	103*	63*	105*
C[C@@H]1CN([C@@H](C)CO)C(=O)c2cc(NC(=O)C3CCCCC3)ccc2O[C@@H](C)CCCCO[C@H]1CN(C)Cc1ccc(C(=O)O)cc1	0	5	6	x	x	x	x
C[C@@H]1CCCCO[C@@H](CN(C)C(=O)Nc2ccccc2)[C@@H](C)CN([C@H](C)CO)C(=O)c2cc(NC(=O)Cc3ccccc3)ccc2O1	0	1	6	x	x	x	x
COC(=O)CN1C(=O)CN(c2nc(C)cc(C)n2)C1=O	x	0	x	x	x	x	x
C[C@@H]1CCCCO[C@@H](CN(C)S(=O)(=O)c2cccs2)[C@H](C)CN([C@@H](C)CO)C(=O)c2cc(NC(=O)NC3CCCCC3)ccc2O1	-1	4	93	x	x	x	x
C[C@H](CO)N1C[C@H](C)[C@H](CN(C)Cc2cncnc2)Oc2cc(/C=C/c3ccccc3)ccc2S1(=O)=O	-5	0	75	x	x	x	x
C[C@H]1CN([C@@H](C)CO)C(=O)c2cc(NC(=O)NC3CCCCC3)ccc2O[C@H]1CN(C)Cc1ccc2c(c1)OCO2	1	2	u	104*	99*	u	41*
O=C(CC1C(=O)N(c2ccc(F)cc2)C(=S)N1CCN1CCOCC1)Nc1ccc(F)cc1 (stereo unspecified)	x	2	x	x	x	x	x
Cc1nc2ccccn2c1-c1ccnc(SCC(=O)N(c2ccccc2)C2CCCCC2)n1	x	1	x	x	x	x	x
CC(C)CC#Cc1ccc2c(c1)O[C@H](CN(C)C(=O)Nc1ccccc1)[C@H](C)CN([C@@H](C)CO)S2(=O)=O	-1	0	107*	108*	u	21	81*
O=C(Nc1ccc(Cl)cc1)N[C@@H]1CC[C@H](CCn2cc(-c3ccccc3F)nn2)O[C@@H]1CO	-2	0	102*	98*	53	4	u
CC(C)C#Cc1ccc2c(c1)O[C@@H](CN(C)Cc1ccccc1)[C@H](C)CN([C@H](C)CO)S2(=O)=O	1	0	93	x	x	x	x
C[C@@H]1CN([C@@H](C)CO)S(=O)(=O)c2ccc(/C=C/c3ccccc3)cc2O[C@H]1CN(C)Cc1cncnc1	-2	0	121*	112*	97*	54*	61*
C[C@@H]1CN([C@H](C)CO)S(=O)(=O)c2ccc(C#C[C@@H](C)O)cc2O[C@H]1CN(C)Cc1ccncc1	0	x	104*	95*	36	15	14
C/C=C/c1ccc2c(c1)O[C@@H](CN(C)C(=O)Cc1cccnc1)[C@H](C)CN([C@H](C)CO)S2(=O)=O	1	12	x	x	x	x	x
C[C@@H]1CCCCO[C@H](CN(C)C(=O)Nc2ccc(F)cc2)[C@@H](C)CN([C@@H](C)CO)C(=O)c2cc(NC(=O)Cc3ccccc3)ccc2O1	0	3	94	x	x	x	x
COC(=O)[C@H]1[C@H](CO)[C@H]2Cn3c(ccc(-c4ccccc4)c3=O)[C@H]2N1Cc1cccc(F)c1	0	x	87	x	x	x	x
CCN1/C(=C2\C(=O)N=C(C)N2c2ccccc2)C=Cc2ccc(C)cc21	x	1	x	x	x	x	x
CCn1c(SCC(=O)Nc2ccc3c(c2)OCCO3)nnc1-c1ccccc1	x	0	x	x	x	x	x
C[C@@H]1CN([C@H](C)CO)C(=O)c2cc(NC(=O)Nc3ccc(C(F)(F)F)cc3)ccc2O[C@@H](C)CCCCO[C@H]1CN(C)C(=O)Nc1ccc(C(F)(F)F)cc1	-2	-2	90	x	x	x	x
N#C[C@H]1[C@H](c2ccc(C3=CCCCC3)cc2)[C@@H](CO)N1S(=O)(=O)c1cccc(F)c1	1	x	47	x	x	x	x
Cc1nn(Cc2cccc(C(=O)NCc3ccccn3)c2)c(C)c1Cl	x	-1	x	x	x	x	x
C[C@@H]1CCCCO[C@@H](CN(C)CC2CCCCC2)[C@@H](C)CN([C@H](C)CO)C(=O)c2cc(NC(=O)Nc3ccc(C(F)(F)F)cc3)ccc2O1	0	x	102	x	x	x	x
N#Cc1cccc(-c2ccc([C@@H]3[C@@H](CO)N4CCCCN(C(=O)Nc5cccc(F)c5)C[C@@H]34)cc2)c1	0	x	104*	110*	72	28	87*
SMILES	KDM4C inh	IDH1 mut inh	T cruzi growth-1	T cruzi growth-2	T cruzi growth-3	NIH3T3 tox	3T3 cytotox 2
Cc1ccc(-c2ccc3c(c2)O[C@H](CN(C)Cc2cccnc2)[C@@H](C)CN([C@H](C)CO)S3(=O)=O)cc1	0	4	119*	99*	112*	80*	92*
N#C[C@@H]1[C@H](c2ccc(C#CC3CCCC3)cc2)[C@H](CO)N1C(=O)Nc1ccc(F)cc1	-4	x	88	x	x	x	x
COc1cc(OC)c(NC(=O)Cc2ccccc2[N+](=O)[O-])cc1Cl	x	0	x	x	x	x	x
C/C=C/c1ccc2c(c1)O[C@@H](CN(C)C(=O)c1ccccc1)[C@H](C)CN([C@H](C)CO)S2(=O)=O	-2	3	x	x	x	x	x
O=C(NCC1CC1)[C@@H]1[C@@H](CO)[C@@H]2Cn3c(ccc(C4=CCCC4)c3=O)[C@@H]2N1Cc1ccccc1F	2	x	86	x	x	x	x
C[C@H]1CN([C@@H](C)CO)S(=O)(=O)c2ccc(C#Cc3ccccc3)cc2O[C@@H]1CN(C)C(=O)Cc1ccccn1	-4	0	105*	105*	35	21	51*
